Screens from PubChem.
T cruzi HTS: inhibitors of intracellular Trypanosoma cruzi; activity score (inhibition), % at 5.01 µM; 4.9% of 22,000 active; intracellular Trypanosoma cruzi in host cells, plate reader; AID 651903; in the data active = activity score above about 55%; inconclusive = no clear call, values can overlap the other calls;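 also: parasites and compound incubated about four days before reading; 0% = median of neutral control wells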
A1 apoptosis 2: compounds inhibiting A1, read as caspase activation | MEF A1-2A-BIM cells, caspase-Glo luminescence, 3 h; percent of clofoctol response, DMSO zero | caspase activation, % (no concentration beside the values) | 24,000 tested, under 10 active | AID 2465; in the data active = caspase activation above about 5.9%; inconclusive = no clear call, values can overlap the other calls; inactive = below about 2.2%
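Test system – A1-2A-BIM-expressing MEF cells · Input – 2500 cells/well · Medium – RPMI-1640 growth medium with 10% FBS · Compound dosing – 50 nL pinned compound · Timing – 3 h compound exposure at 37 °C · Technique – Caspase-Glo luminescence (DEVD substrate) · Evaluation – Caspase-3/7 activity from luminescence increase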
INS-1E rescue: INS-1E beta cell protection from cytokine death; INS-1E cytokine-induced death, ATP luminescence, 48 h; normalised: neutral wells 0, positive control 100; protection from cytokine-induced ATP loss, % at 10 µM; 0.1% of 20,000 active; AID 488910;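 active = mean replicate protection from cytokine-induced ATP loss at least 50% and at least 75% of replicates each reaching 50%; inconclusive = meets only one of the two criteria, mean or replicate share; inactive = fails both the mean and replicate share criteria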
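Test system: INS-1E rat cells | Quantity: 8000 cells per well | Medium: Phenol-red-free RPMI with 5% fetal bovine serum | Reagent: Cytokine cocktail of IFN-γ, TNF-α and IL-1β | Doses: One compound concentration, pin transfer | Timing: 48 h co-treatment, 10 min post-lysis read | Technique: Luminescent ATP assay (CellTiter-Glo)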
The depositor's hits bear a star. Many of the other results were omitted from the sample, so hits are more common in it than they were.

For CCCCN(CCCC)c1ccc(/C=N/NC(=O)c2ccccn2)cc1 the results were T cruzi HTS 52 and INS-1E rescue -1.
`C[C@@H]1CN([C@@H](C)CO)C(=O)Cc2cc(NS(=O)(=O)c3ccc(Cl)cc3)ccc2O[C@@H]1CN(C)Cc1ccc(C(=O)Nc2ccccc2N)cc1` gave A1 apoptosis 2 1.
For C[C@@H]1CN([C@H](C)CO)C(=O)Cc2cc(NC(=O)Nc3ccc(C(F)(F)F)cc3)ccc2O[C@@H]1CN(C)Cc1ccc(Cl)c(Cl)c1 the results were T cruzi HTS 65* and INS-1E rescue -15.
Screening COc1cc2c(cc1OC)CN(C(=O)[C@@H]1[C@H]3C(=O)O[C@H](c4ccccc4)[C@H](c4ccccc4)N3[C@H](c3ccc(O)cc3)[C@@]13C(=O)Nc1ccc(C#CC4=CCCCC4)cc13)CC2 returned A1 apoptosis 2 1.
O=C(N/N=C\c1ccc2ccccc2n1)c1ccccn1 was read as T cruzi HTS -6, A1 apoptosis 2 -7 and INS-1E rescue -7.
Screening C[C@@H]1CN([C@H](C)CO)C(=O)c2cccc(NS(=O)(=O)c3ccc(F)cc3)c2O[C@H]1CN(C)Cc1ccc(C(=O)Nc2ccccc2N)cc1 returned T cruzi HTS 41, A1 apoptosis 2 1 and INS-1E rescue 5.
For Cc1ccc(S(=O)(=O)N(C)C[C@@H]2Oc3c(NC(=O)c4ccc(-c5nccs5)cc4)cccc3C(=O)N([C@H](C)CO)C[C@@H]2C)cc1 the results were T cruzi HTS 71*, A1 apoptosis 2 0 and INS-1E rescue 3.
Screening C=C(C)[C@@H]1CC=C(/C=N/NC(=O)CCCCC(=O)NO)CC1 returned T cruzi HTS 27 and INS-1E rescue 3.
Screening C[C@@H]1CN([C@@H](C)CO)C(=O)Cc2cc(NC(=O)Cc3cn(C)c4ccccc34)ccc2O[C@@H]1CN(C)Cc1ccc(C(=O)Nc2ccccc2N)cc1 returned A1 apoptosis 2 0.
`CC(C)(C)OC(=O)N1CCC[C@H]1/C=N/NC(=O)c1ccc(C(=O)NO)cc1` gave T cruzi HTS 4, A1 apoptosis 2 1 and INS-1E rescue 26.
O=C(CCCCCC(=O)Nc1ccccc1O)N/N=C/[C@@H](O)[C@H](O)[C@H](O)CO was read as A1 apoptosis 2 1.
For C[C@H](CO)N1C[C@H](C)[C@@H](CN(C)Cc2ccc(Cl)c(Cl)c2)Oc2c(NC(=O)c3nc4ccccc4s3)cccc2C1=O the results were T cruzi HTS 69*, A1 apoptosis 2 0 and INS-1E rescue -28.
`C[C@H]1CN([C@@H](C)CO)C(=O)Cc2cc(NC(=O)CCC(F)(F)F)ccc2O[C@@H]1CN(C)Cc1ccc(-c2ccccc2)cc1` gave T cruzi HTS 60* and INS-1E rescue -53.
C[C@H](CO)N1C[C@H](C)[C@H](CN(C)Cc2ccc(C(F)(F)F)cc2)Oc2ccc(NC(=O)c3ccncc3)cc2CC1=O was read as T cruzi HTS 38, A1 apoptosis 2 0 and INS-1E rescue -8.
For C[C@H](CO)N1C[C@H](C)[C@@H](CN(C)Cc2ccc3c(c2)OCO3)Oc2c(NC(=O)Nc3ccc(C(F)(F)F)cc3)cccc2C1=O the results were T cruzi HTS 83* and INS-1E rescue -36.
For COc1cc(/C=N/NC(=O)c2ccccc2O)ccc1O the results were T cruzi HTS -18 and INS-1E rescue -31.
COc1ccc(O)c(/C=N/NC(=O)CCCCC(=O)NO)c1 was read as T cruzi HTS -8 and INS-1E rescue 0.
Screening C[C@@H]1CCCCO[C@H](CN(C)C(=O)Nc2ccc(C(F)(F)F)cc2)[C@@H](C)CN([C@H](C)CO)C(=O)c2cc(NC(=O)Nc3ccccc3)ccc2O1 returned T cruzi HTS 57*, A1 apoptosis 2 1 and INS-1E rescue -29.
Screening C[C@H]1CN([C@@H](C)CO)C(=O)c2cccc(NC(=O)NC3CCCCC3)c2O[C@H]1CN(C)Cc1ccc(C(=O)Nc2ccccc2N)cc1 returned T cruzi HTS 60* and INS-1E rescue -19.
For NC(=O)COc1ccccc1/C=N/NC(=O)c1ccccn1 the results were T cruzi HTS -9, A1 apoptosis 2 -2 and INS-1E rescue -4.
COc1ccc(Br)cc1/C=N/NC(=O)c1ccc(C(=O)NO)cc1 was read as T cruzi HTS -3, A1 apoptosis 2 1 and INS-1E rescue 16.
For CCOc1cccc(/C=N/NC(=O)c2ccc(C(=O)NO)cc2)c1OCC the results were A1 apoptosis 2 0.
`C[C@@H]1CN([C@@H](C)CO)C(=O)c2cccc(NC(=O)c3ccc(-c4nccs4)cc3)c2O[C@H]1CN(C)Cc1ccc(Oc2ccccc2)cc1` gave T cruzi HTS 62* and INS-1E rescue -29.
For CC(C)=CCC[C@@H](C)C/C=N/NC(=O)CCCCCCC(=O)O the results were T cruzi HTS -3, A1 apoptosis 2 1 and INS-1E rescue 7.
Screening O=C(N/N=C/c1ccc(N2CCCC2)cc1)c1ccccn1 returned T cruzi HTS -2, A1 apoptosis 2 0 and INS-1E rescue -24.
For COC(=O)CCCCCCC(=O)N/N=C/c1ccc(OC)c(Br)c1 the results were T cruzi HTS 2, A1 apoptosis 2 0 and INS-1E rescue -5.
Screening C[C@@H]1CCCCO[C@@H](CN(C)Cc2ccc(Cl)c(Cl)c2)[C@@H](C)CN([C@H](C)CO)C(=O)c2cc(NC(=O)Nc3ccc4c(c3)OCO4)ccc2O1 returned T cruzi HTS 67*, A1 apoptosis 2 0 and INS-1E rescue -21.
C[C@H]1CN([C@@H](C)CO)C(=O)Cc2cc(NC(=O)Nc3ccc(F)cc3)ccc2O[C@H]1CN(C)Cc1ccccc1 was read as T cruzi HTS 25, A1 apoptosis 2 1 and INS-1E rescue -10.
O=C(CCCCCCC(=O)N/N=C/c1ccc(-n2ccnc2)cc1)NO was read as A1 apoptosis 2 -1.
COc1ccc(S(=O)(=O)Nc2ccc3c(c2)CC(=O)N([C@H](C)CO)C[C@@H](C)[C@@H](CN(C)Cc2ccc(Oc4ccccc4)cc2)O3)cc1 was read as T cruzi HTS 70*, A1 apoptosis 2 0 and INS-1E rescue -29.
Screening C[C@@H]1CN([C@@H](C)CO)C(=O)c2cccc(NC(=O)CCCCCC(=O)Nc3ccccc3N)c2O[C@@H]1CN(C)S(=O)(=O)c1ccc(F)cc1 returned T cruzi HTS 36, A1 apoptosis 2 1 and INS-1E rescue 0.
For C[C@@H]1CN([C@@H](C)CO)C(=O)Cc2cc(NC(=O)Cc3cn(C)c4ccccc34)ccc2O[C@@H]1CN(C)Cc1ccc(Cl)c(Cl)c1 the results were T cruzi HTS 69* and INS-1E rescue -46.
Screening CC1=C(C/C=N/NC(=O)CCCCCC(=O)NO)C(C)(C)CCC1 returned A1 apoptosis 2 1.
`C[C@H]1CN([C@@H](C)CO)C(=O)c2cc(NC(=O)Nc3cccc4ccccc34)ccc2O[C@H]1CN(C)Cc1ccc2c(c1)OCO2` gave T cruzi HTS 61*, A1 apoptosis 2 -1 and INS-1E rescue -15.
